# Gli-Sufu block: Gli-Sufu pathway antagonists, primary screen, luciferase luminescence, Sufu-KO-LIGHT cells, uHTS. AID 588413, 2011. inhibition, % at 5 µM. Sufu-KO-LIGHT fibroblasts, Gli luciferase reporter luminescence. actives 0.74% (n = 340,000);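 active = inhibition above about 55%, limit read from the data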;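 also: 0% = DMSO-treated cells and 100% = wells with medium but no cells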
# Jurkat NFkB inh: inhibitors of induced NF-kB luciferase reporter, primary screen, TCR NF-kB activation inhibitor project, cell-based, luminescence, uHTS; inhibition, % at 4 µM; actives 0.53% (n = 330,000); Jurkat, PMA/ionomycin-induced NF-kB luciferase reporter; in the data active = inhibition above about 50%
# CHOP inh: inhibitors of CHOP promoter induction, primary screen, cell-based, unfolded protein response, luciferase reporter | CHO-K1 CHOP-promoter luciferase, tunicamycin-induced, 15-18 h | actives 3.8% (n = 220,000) | inhibition, % at 10 µM | AID 2732, 2010;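 active = compounds that reduced the stress-induced luciferase reporter signal by more than about 70% of percent inhibition, limit read from the data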;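 also: 0% = tunicamycin plus vehicle and 100% = wells without tunicamycin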
# XBP1 UPR activ: activators of adaptive XBP1 UPR arm, primary screen, cell-based, CHO-XBP1 luciferase reporter, luminescence, uHTS | IRE1-XBP1 UPR activation; percent of tunicamycin response, DMSO as zero | activation, % at 20 µM | actives 0.33% (n = 330,000) | AID 463104, 2010;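 active = versus positive control, 20 µM dose yields 30% or more activation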;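 also: 100% = tunicamycin at 10 µg/mL and 0% = DMSO only wells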
#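 incubation = overnight seeding at 37 °C, 6 h compound treatment at 37 °C | assay system = CHO-XBP1 cells stably carrying IRE1-XBP1-driven luciferase reporter | input = 1000 cells per well | detection = luciferase luminescence | dosing = single point, 20 µM final compound, 1% DMSO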
# 697 NFkB inh: inhibitors of PMA/ionomycin-induced NF-kB reporter, 697 cells, primary screen, B-cell NF-kB inhibitor project, cell-based, luminescence, uHTS; 697 B-cell NF-kB luciferase reporter, 16 h; inhibition, % at 4 µM; actives 0.33% (n = 330,000); in the data active = inhibition above about 35%
# UPR CHOP act: activators of apoptotic CHOP UPR arm, primary screen, cell-based, CHO-CHOP luciferase reporter, luminescence, uHTS; UPR activation; percent of tunicamycin response over DMSO baseline; actives 0.34% (n = 330,000); AID 449763, 2010; activation, % at 10 µM;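 active = at 10 µM dose, activation of 40% or more, normalized to positive control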;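 also: 100% = tunicamycin at 10 µg/mL and 0% = DMSO alone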
#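 Evaluation: % reporter activation, DMSO baseline versus tunicamycin full activation; System: CHO-CHOP luciferase reporter cell line; Input: 500 cells/well; Incubation: 6 h compound treatment, 37 °C; Measured by: Steady-Glo luciferase luminescence; Dosing: one dose, 10 µM in 0.5% DMSO; Buffer or medium: F12 medium, 10% FBS; Benchmarks: positive tunicamycin 10 µg/mL, negative DMSO alone.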
# Gli antag conf: Gli-SUFU pathway antagonists, confirmation, single concentration, luciferase luminescence, Sufu-KO-LIGHT cells; shares compounds with Gli-Sufu block; Gli luciferase reporter; inhibition, % at 5 µM; actives 40% (n = 2,500); AID 602428, 2012;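 active = mean inhibition at 5 µM reaching about 45%, limit read from the data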;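 also: plate controls were DMSO-treated cells for no effect and wells lacking cells for full effect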
# Gli cytotox: cytotoxicity in Sufu-KO-LIGHT cells, confirmation, cytotoxicity control for Gli-SUFU antagonist project, cell-based, ATP luminescence, single concentration; cytotoxicity, % at 5 µM; shares compounds with Gli-Sufu block; actives 32% (n = 2,500); AID 651994, 2013;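 active = mean cytotoxicity at 5 µM above about 25%, limit read from the data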;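 also: cells exposed to compound overnight for roughly 16 to 18 hours; plate controls were DMSO wells with cells for no effect and medium without cells for full effect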
# Wnt3a cs: Wnt3a reporter signal inhibition, confirmation, counter-screen for Gli-SUFU antagonist project, Wnt-LIGHT cells, luminescence, single concentration; shares compounds with Gli-Sufu block; Wnt3a-driven luciferase reporter; actives 20% (n = 2,500); AID 651995, 2013; inhibition, % at 6.25 µM;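 active = mean inhibition above about 25%, limit read from the data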
# Numbers without * were called inactive; / = no result shown. The list is not random: actives were taken first. Their share in the collection is about 3.9%.
SMILES,Gli-Sufu block,Jurkat NFkB inh,CHOP inh,XBP1 UPR activ,697 NFkB inh,UPR CHOP act,Gli antag conf,Gli cytotox,Wnt3a cs
O=C1c2cccc3c(N4CCCCC4)ccc(c23)C(=O)N1c1ccccc1O,-5,-12,4,-1,-24,1,/,/,/
Cc1cc(C)cc(OCC(O)CN2CCN(Cc3ccc4c(c3)OCO4)CC2)c1 (stereo not drawn),64*,10,11,-2,-3,-1,27,10,-50
O=C(COC(=O)c1ccc2ncsc2c1)Nc1ccccc1Br,-30,4,/,-2,16,0,/,/,/
CCCCC(=O)Nc1cc([N+](=O)[O-])ccc1Cl,92*,9,1,-4,8,0,14,11,33*
O=C(COc1ccc2c(-c3ccccc3)cc(=O)oc2c1)NCCCN1CCOCC1,10,-10,/,-1,-41,0,/,/,/
O=C(CCl)Nc1cccc(Oc2cnccn2)c1,6,17,/,-6,4,3,/,/,/
O=C(NNC(=S)NC1CCCCC1)c1ccccc1Br,-4,-12,/,-2,-26,3,/,/,/
Cc1nn(C)cc1/C=C/C(=O)c1cccs1,0,-32,-21,3,-44,7,/,/,/
CCc1nccn1CCC(=O)N1CCCC(N2CCN(c3cccc(Cl)c3)CC2)C1 (stereo not drawn),28,-24,/,1,-38,4,/,/,/
COC(=O)[C@]1(C)CCC[C@@]2(C)C3CC[C@@]4(C)C[C@]3(CCC21)CC(=O)N4Cc1ccc(OC)cc1 (stereo partly drawn),14,7,/,-4,-3,3,/,/,/
Nc1ccc2oc(-c3ccc4nc[nH]c4c3)nc2c1,-44,-80,31,-1,-158,-1,/,/,/
COCCNC(=O)C12CC3CC(CC(Cl)(C3)C1)C2,52,-15,3,-5,-9,1,31,0,6
Nc1nc(Cl)nc2c1ncn2[C@@H]1O[C@H](CO)[C@H](O)C1O (stereo partly drawn),/,/,8,/,/,/,/,/,/
Cc1cccc(NC(=O)c2cnn(-c3ccc(F)cc3)c2C2CCNCC2)c1C,55,-2,9,0,4,0,18,-1,11
O=C(CSc1nc2ccccc2c(=O)n1-c1ccccc1)N1CCc2ccccc2C1,67*,30,26,-1,-58,0,74*,40*,0
Cc1ccc(OCCOC(=O)c2cc(S(=O)(=O)N3CCCCC3)ccc2N2CCOCC2)cc1,55*,10,/,-2,-29,8,65*,28*,3
CCOC(=O)CNC(=O)CSc1nc(-c2ccccc2)ns1,62*,7,-22,6,12,1,27,17,3
NC(=O)c1ccsc1NC(=O)c1ccc(S(=O)(=O)N2CCCC2)cc1,-18,-12,35,4,-30,3,/,/,/
CCOC(=O)C1CCN(CCCSc2ccc(C)cc2)CC1,-6,/,/,/,/,/,/,/,/
Cc1ccc(NC(=O)CCc2nnc3ccc(NCc4ccco4)nn23)cc1,-20,13,/,-1,-15,2,/,/,/
O=C(Nc1ccncc1)c1ccc(-c2ccccc2)cc1,58*,35,32,4,-1,5,55*,23,-84
CCOc1ccccc1C1C2=C(COC2=O)Nc2cc3c(cc21)OCO3 (stereo not drawn),55,41,-19,15,14,2,52*,62*,13
COCCNC(=O)CN(C(=O)CCC(=O)Nc1ccccn1)c1cc(C)ccc1C,-4,0,/,-5,-2,2,/,/,/
COc1cc(C(=O)NC2CCCc3c2cnn3-c2ccccc2F)cc(OC)c1OC (stereo not drawn),61*,27,/,-4,-35,-2,48*,34*,13
COc1ccc(OC)c(S(=O)(=O)N/N=C\c2c[nH]c3ccccc23)c1,7,-7,/,-7,-31,1,/,/,/
SMILES,Gli-Sufu block,Jurkat NFkB inh,CHOP inh,XBP1 UPR activ,697 NFkB inh,UPR CHOP act,Gli antag conf,Gli cytotox,Wnt3a cs
COc1cc(Cl)ccc1OCc1cc(C(=O)NC(C)Cc2cccnc2)no1 (stereo not drawn),-8,-28,/,-4,-31,3,/,/,/
CCN(CC)S(=O)(=O)c1cccc(NC(=O)/C=C/c2cccc([N+](=O)[O-])c2)c1,51,/,36,/,/,/,23,14,-45
Cc1cccc(COc2ccc(/C=N/NC(=O)c3nnn(-c4nonc4N)c3C)cc2)c1,-31,-10,/,-1,15,2,/,/,/
COc1cccc2nc3c(C(=O)NCCN(C)C)cccc3cc12,70*,/,/,/,/,/,62*,23,-98
CCOc1ccccc1-c1nc(CN2CCCC2c2nccs2)c(C)o1 (stereo not drawn),50,-9,51,-3,-3,-2,26,4,-2
Cc1nn(Cc2ccc(Cl)cc2)c(C)c1NC(=O)Cn1nc([N+](=O)[O-])c(Cl)c1C,51,-13,-21,-1,-5,-1,10,8,12
CCN1C[C@@H]2[C@@H]3C(=O)N(C)C(=O)[C@@H]3[C@](Cc3ccccc3)(C1=O)N2C(=O)c1ccccc1,-6,/,/,/,/,/,/,/,/
CCOc1cc2c(C#N)c(N3CCCC3)nc(N)c2c(N)n1,2,-7,/,3,5,1,/,/,/
C[C@@H]1CN([C@@H](C)CO)C(=O)c2cccc(NC(=O)C3CCOCC3)c2O[C@H]1CN(C)S(=O)(=O)c1ccc(Cl)cc1,8,0,/,-3,14,0,/,/,/
CCN(C(=O)COC(=O)CCC(=O)c1ccccc1)c1c(N)n(Cc2ccccc2)c(=O)[nH]c1=O,16,-17,/,1,-22,1,/,/,/
